One block for each compound: values may come before it. Calls of active or inactive are those of the source. The rule behind the calls is not given here.
Legend:
[1] = test system: HeLa; test: Antiproliferative activity against human HeLa cells at 10 uM incubated for 4 days by Syto60 staining based assay; format: functional, cell-based; conditions: time 4.0 day
Procedure, shortened: (§1)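 Proliferation read by Syto60 nucleic acid stain fluorescence (excitation 635 nm, emission 695 nm) after treatment for up to 96 h. Each time point normalized to its DMSO control. Mean ± SD from 4 independent experiments. Cells kept at 37°C, 5% CO2 in 10% FBS-supplemented medium.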

[2] = target: Ribosomal protein S6 kinase alpha-1 (Homo sapiens) (UniProt Q15418); test: Inhibition of RPS6KA1 kinase domain 1 (unknown origin) assessed as residual enzyme activity at 10 uM by Ambit kinase binding assay relative to control
[3] = test system: HCT-116; test: Antiproliferative activity against human HCT-116 with p53+/+ cells at 10 uM incubated for 4 days by Syto60 staining based assay; format: functional, cell-based; conditions: time 4.0 day; procedure, shortened: as §1
[4] = target: Insulin-like growth factor 1 receptor (Homo sapiens, UniProt P08069); test: Binding affinity to IGF1R (unknown origin) assessed as dissociation constant by Ambit kinase binding assay
Insulin-like growth factor 1 receptor, sequence (P08069 31-736 limits assumed): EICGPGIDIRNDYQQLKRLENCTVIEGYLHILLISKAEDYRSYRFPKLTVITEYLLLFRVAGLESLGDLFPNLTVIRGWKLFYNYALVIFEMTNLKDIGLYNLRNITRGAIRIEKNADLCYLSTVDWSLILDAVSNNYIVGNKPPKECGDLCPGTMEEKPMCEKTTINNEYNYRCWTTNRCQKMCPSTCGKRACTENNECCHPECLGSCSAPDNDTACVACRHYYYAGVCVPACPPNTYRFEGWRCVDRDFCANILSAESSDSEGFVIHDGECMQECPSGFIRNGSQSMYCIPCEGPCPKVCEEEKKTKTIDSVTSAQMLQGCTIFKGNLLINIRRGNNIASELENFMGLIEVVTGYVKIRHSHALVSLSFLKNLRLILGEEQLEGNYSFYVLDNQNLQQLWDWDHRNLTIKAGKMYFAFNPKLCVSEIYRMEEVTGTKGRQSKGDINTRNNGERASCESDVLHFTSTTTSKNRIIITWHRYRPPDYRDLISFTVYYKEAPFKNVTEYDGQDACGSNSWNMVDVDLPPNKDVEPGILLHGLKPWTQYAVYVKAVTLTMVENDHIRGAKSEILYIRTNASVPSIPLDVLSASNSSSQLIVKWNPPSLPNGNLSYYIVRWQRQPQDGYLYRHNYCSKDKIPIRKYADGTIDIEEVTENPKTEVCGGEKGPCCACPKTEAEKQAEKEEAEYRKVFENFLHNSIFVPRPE
Insulin-like growth factor 1 receptor, sequence (P08069 741-1367 limits assumed): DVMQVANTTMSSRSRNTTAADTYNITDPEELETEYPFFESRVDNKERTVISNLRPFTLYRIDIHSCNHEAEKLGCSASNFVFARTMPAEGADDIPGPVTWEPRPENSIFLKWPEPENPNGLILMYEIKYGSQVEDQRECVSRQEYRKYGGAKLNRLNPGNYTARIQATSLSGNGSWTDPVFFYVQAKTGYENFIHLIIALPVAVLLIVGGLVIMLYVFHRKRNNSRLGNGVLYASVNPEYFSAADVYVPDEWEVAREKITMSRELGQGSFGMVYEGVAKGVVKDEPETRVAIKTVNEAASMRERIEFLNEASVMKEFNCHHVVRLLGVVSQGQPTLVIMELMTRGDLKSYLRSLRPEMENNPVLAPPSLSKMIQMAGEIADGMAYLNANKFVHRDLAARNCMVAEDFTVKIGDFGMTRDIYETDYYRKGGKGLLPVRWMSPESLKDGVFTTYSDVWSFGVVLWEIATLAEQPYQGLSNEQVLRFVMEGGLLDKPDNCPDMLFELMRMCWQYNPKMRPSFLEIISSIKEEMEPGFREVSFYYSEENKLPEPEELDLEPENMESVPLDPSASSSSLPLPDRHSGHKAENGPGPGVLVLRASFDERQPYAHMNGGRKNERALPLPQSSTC

[5] = target: Activated CDC42 kinase 1 (Homo sapiens, UniProt Q07912); test: Inhibition of TNK2 (unknown origin) assessed as residual enzyme activity at 10 uM by Ambit kinase binding assay relative to control
[6] = target: ALK tyrosine kinase receptor (Homo sapiens, UniProt Q9UM73); test: Binding affinity to ALK (unknown origin) assessed as dissociation constant by Ambit kinase binding assay
ALK tyrosine kinase receptor, sequence (Q9UM73 whole entry): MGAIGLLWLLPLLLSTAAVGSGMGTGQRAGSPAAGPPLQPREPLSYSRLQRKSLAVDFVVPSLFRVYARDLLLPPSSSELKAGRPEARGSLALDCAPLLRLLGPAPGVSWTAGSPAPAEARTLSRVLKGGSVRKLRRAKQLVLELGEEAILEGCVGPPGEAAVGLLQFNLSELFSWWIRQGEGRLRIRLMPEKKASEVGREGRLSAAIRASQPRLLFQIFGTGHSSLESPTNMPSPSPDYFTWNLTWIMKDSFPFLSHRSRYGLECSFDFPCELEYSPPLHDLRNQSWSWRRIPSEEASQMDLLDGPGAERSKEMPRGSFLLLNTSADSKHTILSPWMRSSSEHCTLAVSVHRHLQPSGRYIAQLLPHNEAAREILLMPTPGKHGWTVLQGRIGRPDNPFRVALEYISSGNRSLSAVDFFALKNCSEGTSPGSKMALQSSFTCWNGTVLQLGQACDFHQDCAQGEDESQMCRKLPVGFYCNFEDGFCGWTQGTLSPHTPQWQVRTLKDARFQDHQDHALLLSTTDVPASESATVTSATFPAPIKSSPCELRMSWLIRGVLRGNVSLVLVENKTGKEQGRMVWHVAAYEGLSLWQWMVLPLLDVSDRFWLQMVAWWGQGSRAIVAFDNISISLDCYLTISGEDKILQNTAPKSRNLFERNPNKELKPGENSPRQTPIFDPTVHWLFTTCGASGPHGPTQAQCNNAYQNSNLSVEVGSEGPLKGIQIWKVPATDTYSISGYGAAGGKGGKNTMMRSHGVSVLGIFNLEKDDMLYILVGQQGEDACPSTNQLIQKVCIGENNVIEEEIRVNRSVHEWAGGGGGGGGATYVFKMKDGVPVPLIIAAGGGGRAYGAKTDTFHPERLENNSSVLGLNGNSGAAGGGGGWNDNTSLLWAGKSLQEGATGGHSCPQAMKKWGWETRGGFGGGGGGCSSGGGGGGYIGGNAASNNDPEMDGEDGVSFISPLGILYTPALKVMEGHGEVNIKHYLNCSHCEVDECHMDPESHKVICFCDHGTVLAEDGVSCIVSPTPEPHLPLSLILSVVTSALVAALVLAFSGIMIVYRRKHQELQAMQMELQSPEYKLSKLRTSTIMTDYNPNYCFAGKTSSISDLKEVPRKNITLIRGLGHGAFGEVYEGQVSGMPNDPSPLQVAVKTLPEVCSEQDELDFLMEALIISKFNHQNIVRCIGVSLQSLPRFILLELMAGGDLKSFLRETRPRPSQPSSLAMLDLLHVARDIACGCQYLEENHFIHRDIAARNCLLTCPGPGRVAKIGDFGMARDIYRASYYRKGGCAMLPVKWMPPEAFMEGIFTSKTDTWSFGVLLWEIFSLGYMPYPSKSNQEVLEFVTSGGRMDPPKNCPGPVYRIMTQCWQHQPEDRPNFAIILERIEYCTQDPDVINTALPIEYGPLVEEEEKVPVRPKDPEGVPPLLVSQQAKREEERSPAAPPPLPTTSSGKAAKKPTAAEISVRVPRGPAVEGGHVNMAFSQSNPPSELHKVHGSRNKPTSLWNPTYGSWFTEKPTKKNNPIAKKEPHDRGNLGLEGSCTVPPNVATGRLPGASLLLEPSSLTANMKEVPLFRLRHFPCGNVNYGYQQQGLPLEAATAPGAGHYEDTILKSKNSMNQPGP

[7] = test system: HCT-116; test: Induction of apoptosis in human HCT-116 cells assessed as increase in cleaved PARP level at 5 to 10 uM measured after 48 hrs by immunoblot analysis; format: functional, cell-based; conditions: dose 5-10 µM
[8] = test system: TERT-RPE1; test: Antiproliferative activity against hTERT-RPE1 cells assessed as loss of clonal survival upto 25 uM incubated for 10 days by crystal violet staining based assay; format: toxicity, cell-based; conditions: human, tert-rpe1, 240 h, time 10 day
Procedure, shortened: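 Colony outgrowth: cells plated at 200 cells per 60-mm dish, exposed to compound or DMSO vehicle and stained with crystal violet after 10 days. HCT116 grown in McCoy's 5A; A549 and HeLa in DMEM; hTERT-RPE1 in DMEM/F-12. All media had 10% FBS and penicillin/streptomycin, 37°C, 5% CO2. Quantified from 3 independent experiments, mean + SD, Student's t test.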

[9] = test system: A549; test: Antiproliferative activity against human A549 cells at 10 uM measured after 96 hrs in presence of Z-VAD-FMK by Syto60 staining based assay; format: functional, cell-based
[10] = test system: TERT-RPE1; test: Induction of aneuploidy in human TERT-RPE1 cells assessed as frequency of non-disjunction events per cell at 10 uM treated for 24 hrs by karyo-typing analysis (reference value: 0.1); format: functional
Procedure, shortened: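 Asynchronous cells were exposed to 10 μM compound for 24 h. Medium was then replaced with medium containing 100 ng/mL colcemid for 2 h to arrest cells in metaphase, after which cells were harvested and karyotyped.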

[11] = target: Cyclin-G-associated kinase (Homo sapiens, UniProt O14976); test: Binding affinity to GAK (unknown origin) assessed as dissociation constant by Ambit kinase binding assay
[12] = target: Mitogen-activated protein kinase 3 (Homo sapiens) (UniProt P27361); test: Inhibition of ERK1 (unknown origin) assessed as residual enzyme activity at 10 uM by Ambit kinase binding assay relative to control
[13] = target: Mitogen-activated protein kinase 1 (Homo sapiens, UniProt P28482); test: Binding affinity to ERK2 (unknown origin) assessed as dissociation constant by Ambit kinase binding assay
Mitogen-activated protein kinase 1, sequence (P28482 whole entry): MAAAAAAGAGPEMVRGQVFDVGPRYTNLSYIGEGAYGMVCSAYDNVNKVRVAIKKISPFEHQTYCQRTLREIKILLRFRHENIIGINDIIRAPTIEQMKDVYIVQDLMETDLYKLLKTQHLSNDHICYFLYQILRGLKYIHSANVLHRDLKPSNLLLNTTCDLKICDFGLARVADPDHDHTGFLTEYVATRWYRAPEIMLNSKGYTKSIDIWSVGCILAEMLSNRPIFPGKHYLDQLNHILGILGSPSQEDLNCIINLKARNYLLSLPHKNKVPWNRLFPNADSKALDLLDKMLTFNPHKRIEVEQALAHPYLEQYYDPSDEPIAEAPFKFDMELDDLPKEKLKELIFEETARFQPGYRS

[14] = test system: MCF-10A; test: Antiproliferative activity against human MCF-10A cells at 10 uM incubated for 4 days by Syto60 staining based assay; format: toxicity, cell-based; conditions: 96 h, time 4 day; procedure, shortened: as §1
[15] = test system: U2OS; test: Reversal of paclitaxel-induced mitotic arrest in human U2OS cells assessed as Ser10 phosphorylated Histone H3-positive 4c population at 5 uM incubated for 16 hrs by flow cytometry (reference value: 25 %); format: functional
[16] = test system: U2OS; test: Induction of chromosome mis-segregation in human U2OS cells expressing histone H2B-GFP at 5 to 10 uM treated for 4 hrs followed by MG132 treatment for 30 to 60 mins and subsequent replacement of medium containing MG132 measured after 30 mins by immunofluoresence analysis; format: functional, cell-based; conditions: dose 5-10 µM, time 4.5-5 hrs
[17] = test system: U2OS; test: Reversal of paclitaxel-induced mitotic arrest in human U2OS cells assessed as Ser10 phosphorylated Histone H3-positive 4c population at 10 uM incubated for 16 hrs by flow cytometry (reference value: 25 %); format: functional
[18] = target: Aurora kinase B (Homo sapiens) (UniProt Q96GD4); test: Inhibition of Aurora B phosphorylation at Thr232 in human U2OS cells by Western blot analysis; format: cell-based
Procedure, shortened: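 Thymidine-released U2OS cells were treated with inhibitor or DMSO for 1 hr before mitotic entry, then with taxol (1 μM) plus MG132 (10 μM). Mitotic cells were collected by shake-off and immunoblotted for phospho-Aurora B (Thr232). Cyclin B served as the mitotic marker and the Mps1 mobility shift as autophosphorylation.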

[19] = target: Tyrosine-protein kinase Fer (Homo sapiens) (UniProt P16591); test: Inhibition of FER (unknown origin) assessed as residual enzyme activity at 10 uM by Ambit kinase binding assay relative to control
[20] = target: Calcium/calmodulin-dependent protein kinase kinase 2 (Homo sapiens) (UniProt Q96RR4); test: Inhibition of CAMKK2 (unknown origin) assessed as residual enzyme activity at 10 uM by Ambit kinase binding assay relative to control
[21] = target: Serine/threonine-protein kinase 26 (Homo sapiens) (UniProt Q9P289); test: Inhibition of MST4 (unknown origin) assessed as residual enzyme activity at 10 uM by Ambit kinase binding assay relative to control
Serine/threonine-protein kinase 26 (Homo sapiens), sequence (Q9P289 2-416 limits assumed): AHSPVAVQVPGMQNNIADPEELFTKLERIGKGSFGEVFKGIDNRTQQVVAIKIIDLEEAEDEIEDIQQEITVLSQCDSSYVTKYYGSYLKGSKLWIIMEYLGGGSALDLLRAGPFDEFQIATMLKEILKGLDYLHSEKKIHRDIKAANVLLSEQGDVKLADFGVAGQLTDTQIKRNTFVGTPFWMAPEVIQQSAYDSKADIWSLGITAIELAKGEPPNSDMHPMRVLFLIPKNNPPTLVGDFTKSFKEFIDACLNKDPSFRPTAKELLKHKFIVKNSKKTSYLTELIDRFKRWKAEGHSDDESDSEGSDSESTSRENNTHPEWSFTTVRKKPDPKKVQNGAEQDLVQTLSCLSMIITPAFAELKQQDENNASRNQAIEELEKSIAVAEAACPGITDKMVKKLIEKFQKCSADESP

[22] = target: Ribosomal protein S6 kinase alpha-5 (Homo sapiens) (UniProt O75582); test: Inhibition of RPS6KA5 kinase domain 2 (unknown origin) assessed as residual enzyme activity at 10 uM by Ambit kinase binding assay relative to control
Ribosomal protein S6 kinase alpha-5 (Homo sapiens), sequence (O75582 whole entry, looked up, the tested form may be a part): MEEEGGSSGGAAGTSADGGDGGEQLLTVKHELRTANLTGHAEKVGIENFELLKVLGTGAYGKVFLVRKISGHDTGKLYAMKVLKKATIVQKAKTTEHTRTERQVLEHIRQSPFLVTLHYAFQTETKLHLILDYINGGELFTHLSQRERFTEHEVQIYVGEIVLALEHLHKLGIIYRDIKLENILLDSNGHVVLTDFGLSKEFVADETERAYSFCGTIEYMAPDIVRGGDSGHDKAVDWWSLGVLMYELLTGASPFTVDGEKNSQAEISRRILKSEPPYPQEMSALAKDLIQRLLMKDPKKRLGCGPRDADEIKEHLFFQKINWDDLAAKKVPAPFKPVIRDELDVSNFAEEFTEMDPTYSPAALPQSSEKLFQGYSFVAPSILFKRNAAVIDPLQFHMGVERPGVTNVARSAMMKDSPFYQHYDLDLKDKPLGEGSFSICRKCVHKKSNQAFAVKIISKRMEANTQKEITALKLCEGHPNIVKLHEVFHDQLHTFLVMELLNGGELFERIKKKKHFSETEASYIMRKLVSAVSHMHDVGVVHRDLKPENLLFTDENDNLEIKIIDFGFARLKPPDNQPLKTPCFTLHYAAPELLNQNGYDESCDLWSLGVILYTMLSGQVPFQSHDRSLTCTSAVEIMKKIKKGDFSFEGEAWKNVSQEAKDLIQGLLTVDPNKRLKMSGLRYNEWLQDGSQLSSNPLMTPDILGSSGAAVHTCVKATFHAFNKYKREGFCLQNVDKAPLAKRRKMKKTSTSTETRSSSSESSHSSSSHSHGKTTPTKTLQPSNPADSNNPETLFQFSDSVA

[23] = target: Serine/threonine-protein kinase Nek1 (Homo sapiens) (UniProt Q96PY6); test: Inhibition of NEK1 (unknown origin) assessed as residual enzyme activity at 10 uM by Ambit kinase binding assay relative to control
[24] = target: Dual specificity mitogen-activated protein kinase kinase 3 (Homo sapiens) (UniProt P46734); test: Inhibition of MEK3 (unknown origin) assessed as residual enzyme activity at 10 uM by Ambit kinase binding assay relative to control
[25] = target: Serine/threonine-protein kinase ULK3 (Homo sapiens) (UniProt Q6PHR2); test: Inhibition of ULK3 (unknown origin) assessed as residual enzyme activity at 10 uM by Ambit kinase binding assay relative to control
Serine/threonine-protein kinase ULK3 (Homo sapiens), sequence (Q6PHR2 whole entry): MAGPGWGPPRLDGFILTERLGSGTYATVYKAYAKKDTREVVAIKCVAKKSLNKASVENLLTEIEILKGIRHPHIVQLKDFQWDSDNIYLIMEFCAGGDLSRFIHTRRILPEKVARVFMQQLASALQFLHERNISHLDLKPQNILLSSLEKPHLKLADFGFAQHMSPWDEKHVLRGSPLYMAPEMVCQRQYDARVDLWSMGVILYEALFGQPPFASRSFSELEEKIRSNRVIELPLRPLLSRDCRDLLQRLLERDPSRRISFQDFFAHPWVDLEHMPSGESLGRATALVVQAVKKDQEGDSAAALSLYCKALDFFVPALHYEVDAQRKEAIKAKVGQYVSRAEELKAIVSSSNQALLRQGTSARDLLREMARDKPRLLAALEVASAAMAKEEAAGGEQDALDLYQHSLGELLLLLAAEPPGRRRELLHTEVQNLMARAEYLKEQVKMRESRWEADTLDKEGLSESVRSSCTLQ

[26] = target: Bone morphogenetic protein receptor type-1B (Homo sapiens) (UniProt O00238); test: Inhibition of BMPR1B (unknown origin) assessed as residual enzyme activity at 10 uM by Ambit kinase binding assay relative to control
[27] = target: Serine/threonine-protein kinase TAO3 (Homo sapiens) (UniProt Q9H2K8); test: Inhibition of TAOK3 (unknown origin) assessed as residual enzyme activity at 10 uM by Ambit kinase binding assay relative to control

Activity [2]: 29%
Kd [4]: 750 nM
Activity [5]: 14%
Kd [6]: 21 nM
Kd [11]: 1100 nM
Activity [12]: 23%
Kd [13]: 2900 nM
inhibition [18]: Active
Activity [19]: 16%
SMILES: COc1cc(N2CCC(O)CC2)ccc1Nc1cc(Nc2ccccc2S(=O)(=O)C(C)C)c2cc[nH]c2n1
Activity [1]: Active
Activity [3]: Active
Activity [7]: Active
Activity [8]: Toxic
Activity [9]: Active
Activity [10]: 3.3
Activity [14]: Toxic
Activity [15]: 15%
Activity [16]: Active
Activity [17]: 1%

Activity [20]: 26%
Activity [21]: 2.4%
Activity [22]: 12%
Activity [23]: 15%
Activity [24]: 6%
Activity [25]: 11%
Activity [26]: 5%
Activity [27]: 22%
SMILES: O=C1c2ccccc2-c2n[nH]c3cccc1c23

Reference: ChEMBL document CHEMBL5705891, “Small-molecule kinase inhibitors provide insight into Mps1 cell cycle function” (Nat Chem Biol, 2010)
